The target of series [1] is T1, Retinoic acid receptor RXR-beta (Homo sapiens, UniProt P28702).
T1 sequence (P28702 whole entry): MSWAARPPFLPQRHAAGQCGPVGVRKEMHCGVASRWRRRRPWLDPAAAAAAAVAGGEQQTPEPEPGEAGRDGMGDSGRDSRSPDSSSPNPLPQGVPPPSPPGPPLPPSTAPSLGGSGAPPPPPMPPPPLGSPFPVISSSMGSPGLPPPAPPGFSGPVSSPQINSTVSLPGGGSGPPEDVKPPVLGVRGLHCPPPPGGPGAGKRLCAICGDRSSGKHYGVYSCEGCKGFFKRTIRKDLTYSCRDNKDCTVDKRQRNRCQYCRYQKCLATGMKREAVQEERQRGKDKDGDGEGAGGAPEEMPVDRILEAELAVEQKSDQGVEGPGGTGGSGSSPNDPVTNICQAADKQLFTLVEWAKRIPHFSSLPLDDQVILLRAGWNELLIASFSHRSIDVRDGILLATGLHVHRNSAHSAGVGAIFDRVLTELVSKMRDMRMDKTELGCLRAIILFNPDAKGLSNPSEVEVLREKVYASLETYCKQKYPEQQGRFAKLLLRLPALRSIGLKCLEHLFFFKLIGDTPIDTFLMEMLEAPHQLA
The series can be described thus: Agonist activity at human RXRbeta transfected in human HEK293T cells co-expressing pFR/pRL-Luc incubated for 14 to 16 hrs by hybrid reporter gene assay. The class given is cell-based. In general terms: In a reporter assay the amount or activity of a reporter protein is the signal.

Series [2] deals with T2, Retinoic acid receptor RXR-alpha (Homo sapiens, UniProt P19793).
T2 sequence (P19793 whole entry): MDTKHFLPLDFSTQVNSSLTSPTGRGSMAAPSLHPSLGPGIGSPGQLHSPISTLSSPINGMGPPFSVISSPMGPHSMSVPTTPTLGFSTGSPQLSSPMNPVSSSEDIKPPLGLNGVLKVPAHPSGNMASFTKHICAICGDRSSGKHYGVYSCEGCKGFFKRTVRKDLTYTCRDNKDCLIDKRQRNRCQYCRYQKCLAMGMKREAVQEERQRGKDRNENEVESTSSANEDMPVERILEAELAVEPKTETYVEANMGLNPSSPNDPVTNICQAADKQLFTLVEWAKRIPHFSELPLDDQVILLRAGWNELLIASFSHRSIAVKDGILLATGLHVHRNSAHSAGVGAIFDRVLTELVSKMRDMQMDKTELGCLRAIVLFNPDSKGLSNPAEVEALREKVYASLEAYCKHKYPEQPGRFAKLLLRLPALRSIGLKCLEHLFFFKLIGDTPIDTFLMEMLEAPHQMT
The series can be described thus: Agonist activity at human RXRalpha transfected in human HEK293T cells co-expressing pFR/pRL-Luc incubated for 14 to 16 hrs by hybrid reporter gene assay. The class given is cell-based.

In series [3] the target is T3, Retinoic acid receptor RXR-gamma (Homo sapiens, UniProt P48443).
T3 sequence (P48443 whole entry): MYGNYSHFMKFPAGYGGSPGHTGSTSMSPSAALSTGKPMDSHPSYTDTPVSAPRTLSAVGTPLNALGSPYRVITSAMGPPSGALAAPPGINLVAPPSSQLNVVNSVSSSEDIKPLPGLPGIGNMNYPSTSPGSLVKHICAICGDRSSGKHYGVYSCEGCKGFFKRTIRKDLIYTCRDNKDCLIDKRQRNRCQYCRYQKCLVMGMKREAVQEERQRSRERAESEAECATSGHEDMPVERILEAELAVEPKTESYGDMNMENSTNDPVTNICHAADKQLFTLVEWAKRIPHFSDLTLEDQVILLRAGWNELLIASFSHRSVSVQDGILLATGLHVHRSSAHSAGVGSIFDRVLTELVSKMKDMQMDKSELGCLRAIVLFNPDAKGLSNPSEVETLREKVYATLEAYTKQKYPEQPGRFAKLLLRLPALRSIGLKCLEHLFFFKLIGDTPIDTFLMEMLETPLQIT
In words: Agonist activity at human RXRgamma transfected in human HEK293T cells co-expressing pFR/pRL-Luc incubated for 14 to 16 hrs by hybrid reporter gene assay. The class given is cell-based.

For series [4], the target named is T4, Retinoic acid receptor RXR-gamma (Homo sapiens) (UniProt P48443).
T4 sequence (whole entry): T3 sequence (P48443 whole entry)
The series can be described thus: Agonist activity at human RXRgamma transfected in human HEK293T cells co-expressing pFR/pRL-Luc at 30 uM incubated for 14 to 16 hrs by hybrid reporter gene assay. It is filed as cell-based. The note with it: time 14-16 hrs. The gist of the method:
(§1)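 Gal4 hybrid reporter assay in HEK293T cells, seeded 24 h before transfection (Lipofectamine LTX, Opti-MEM) with pFR-Luc, pRL-SV40 and pFA-CMV plasmid carrying the hinge region and LBD of the human receptor. After 5 h, compound added in 0.1% DMSO, with 0.1% DMSO alone as untreated control. Dual-Glo luciferase read after 14−16 h; firefly/renilla normalized; duplicates, ≥2 independent experiments.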

Series [5] addresses T5, Retinoic acid receptor RXR-alpha (Homo sapiens) (UniProt P19793).
T5 sequence (whole entry): T2 sequence (P19793 whole entry)
The series can be described thus: Agonist activity at human RXRalpha transfected in human HEK293T cells co-expressing pFR/pRL-Luc at 30 uM incubated for 14 to 16 hrs by hybrid reporter gene assay. The note with it: time 14-16 hrs. The class given is cell-based. The gist of the method:
as §1

Series [6] has as its target T6, Retinoic acid receptor RXR-beta (Homo sapiens) (UniProt P28702).
T6 sequence (whole entry): T1 sequence (P28702 whole entry)
The series can be described thus: Agonist activity at human RXRbeta transfected in human HEK293T cells co-expressing pFR/pRL-Luc at 30 uM incubated for 14 to 16 hrs by hybrid reporter gene assay. The class given is cell-based. The note with it: time 14-16 hrs. The gist of the method: as §1

Series [7] is described as follows: Metabolic stability in Sprague-Dawley rat liver microsomes assessed as compound degradation at 10 uM incubated for 60 min by HPLC analysis. The class given is ADME. The note with it: 1 h. The gist of the method: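 Compound at 10 μM final in 0.1 M phosphate, pH 7.4, was preincubated 5 min at 37 °C with an NADPH-regenerating system. Sprague-Dawley rat liver microsomes were then added. Reactions were stopped with ice-cold methanol at 0, 15, 30 and 60 min and remaining compound quantified by HPLC against an external calibration. Controls: no NADPH, heat-inactivated microsomes. Three independent experiments.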
A general note: Microsomes from liver hold many membrane-bound enzymes, among them those of drug oxidation.

pEC50: −log10 of the molar value. The source made the active and inactive calls. The calls are words filed in the database; no cut-off is given here.

A word on the pEC50: it is the EC50 on a negative log10 scale, so that one unit is a factor of ten. High values mean a low EC50, low ones a high EC50. Turning to `O=C(O)CCc1nc(-c2ccc(Cl)cc2)c(-c2ccccc2)o1`, the pEC50 is 5.62 in series [1], 5.89 in series [2] and 5.85 in series [3].
As for `Cc1ccc(-n2nc(CCC(=O)O)cc2-c2cc(Cl)cc(Cl)c2)cc1`, the pEC50 was 5.85 in series [1], 5.60 in series [2] and 5.52 in series [3].
As for `CC(C)(C)c1cc(-c2oc(CCC(=O)O)nc2-c2ccccc2)cc(C(C)(C)C)c1`, the pEC50 in series [1] was 6.89; in series [3] it was 6.30.
With `Cn1ccc(-n2nc(CCC(=O)O)cc2-c2cc(Cl)cc(Cl)c2)n1`, the pEC50 in series [1], in series [2] and in series [3] was below 4.52 in each case.
Turning to `COc1ccc(-n2nc(CCC(=O)O)cc2-c2cc(Cl)cc(Cl)c2)cc1`, the pEC50 was 5.85 in series [1], 5.80 in series [2] and 5.40 in series [3].
Turning to `Cc1cc(C)cc(-c2oc(CCC(=O)O)nc2-c2ccccc2)c1`, the negative-log EC50 (pEC50) in series [1] was 6.05; in series [2] it was 6.52.
As to `Cc1ccccc1-c1oc(CCC(=O)O)nc1-c1ccccc1`, the pEC50 in series [2] was 4.77; in series [3], below 4.52.
`O=C(O)CCc1nc(-c2ccccc2)c(-c2ccc(Cl)cc2)o1`: the pEC50 in series [3] was 4.72.
Take `O=C(O)CCc1nc(-c2ccccc2)c(-c2cc(Cl)ccc2Cl)o1`: the pEC50 was 5.85 in series [1], 5.24 in series [2] and below 4.70 in series [3].
On the same counts, the results for `Cc1ccccc1-c1nc(CCC(=O)O)oc1-c1ccccc1` are 4.41, 5.19 and 4.60.
As to `O=C(O)CCc1nc(-c2cc(Cl)cc(Cl)c2)c(-c2cc(Cl)cc(Cl)c2)o1`, the pEC50 is 5.82 in series [1] and 5.99 in series [2].
Consider `O=C(O)CCc1nc(-c2cccc(Cl)c2)c(-c2ccccc2)o1`, for which the negative-log EC50 (pEC50) in series [1] was 5.54; in series [2], 5.72; in series [3], 5.17.
As for `O=C(O)CCc1nc(-c2cc(Cl)cc(Cl)c2)c(-c2ccccc2)o1`, the results for the pEC50 in series [1] and in series [3] were 5.47 and 5.55, respectively.
With `O=C(O)CCc1nc(-c2ccccc2)c(-c2ccccc2)o1` [OXAPROZIN], the pEC50 in series [1] was 4.60; in series [3] it was 4.40.
Consider `O=C(O)CCc1nc(-c2ccccc2)c(-c2ccc(Cl)c(Cl)c2)o1`, for which the negative-log EC50 (pEC50) in series [1] is 6.06; in series [2] it was 6.29; in series [3], 5.82.
With `O=C(O)CCc1nc(-c2ccc(Cl)c(Cl)c2)c(-c2ccccc2)o1`, the pEC50 in series [1] is 5.89; in series [2], 6.21; in series [3], 5.35.
In the case of `O=C(O)CCc1nc(-c2ccccc2)co1`, the outcome in series [4], in series [5] and in series [6] was inactive.
As for `O=C(O)CCc1nc(-c2ccccc2)c(-c2cccc(Cl)c2Cl)o1`, the pEC50 in series [2] is 5.92; in series [3], 5.49.
With `O=C(O)c1nc(-c2ccccc2)c(-c2ccccc2)o1`, the pEC50 in series [1], in series [2] and in series [3] was below 4.30 in each case.
Consider `O=C(O)CCc1nc(-c2ccccc2)c(-c2cccc(C(F)(F)F)c2)o1`, for which the negative-log EC50 (pEC50) was 7.10 in series [1], 7.15 in series [2] and 6.52 in series [3].
In the case of `O=C(O)CCc1ncc(-c2ccccc2)o1`, the result in series [4], in series [5] and in series [6] was inactive.
On to `O=C(O)CCc1nc(-c2ccccc2)c(-c2cc(Cl)cc(Cl)c2)o1`, for which the pEC50 was 7.30 in series [1], 7.22 in series [2] and 6.70 in series [3]. Also, the Stabilty entry in series [7] was “Stable”.
Compound `O=C(O)CCc1nc(-c2ccccc2)c(-c2cc(F)cc(F)c2)o1` had a pEC50 in series [1] of 7.30.
Regarding `O=C(O)CCc1cc(-c2cc(C(F)(F)F)cc(C(F)(F)F)c2)n(-c2ccc(Cl)cc2)n1`, the values for the pEC50 in series [1] and in series [3] were 6.57 and 6.34, respectively.
For `O=C(O)CCCc1nc(-c2ccccc2)c(-c2cc(Cl)cc(Cl)c2)o1`, the pEC50 was 6.30 in series [1], 6.32 in series [2] and 5.89 in series [3].
For the compound `O=C(O)CCCc1nc(-c2ccccc2)c(-c2ccccc2)o1`, the pEC50 is 4.87 in series [1], 5.10 in series [2] and 4.37 in series [3].
Regarding `COc1cccc(-c2oc(CCC(=O)O)nc2-c2ccccc2)c1`, the pEC50 is 5.74 in series [1], 5.85 in series [2] and below 5.00 in series [3].
For `O=C(O)Cc1nc(-c2ccccc2)c(-c2ccccc2)o1`, the result in series [4], in series [5] and in series [6] was inactive.
The compound `O=C(O)CCc1cc(-c2cc(Cl)cc(Cl)c2)n(-c2ccccc2)n1` showed a pEC50 in series [3] of 5.80.
On to `Cc1ccc(-c2oc(CCC(=O)O)nc2-c2ccccc2)cc1`, for which the pEC50 in series [1] is 5.80; in series [2], 6.00; in series [3] it was below 5.00.
Regarding `O=C(O)CCc1nc(-c2ccc(Cl)cc2)c(-c2cc(Cl)cc(Cl)c2)o1`, the pEC50 is 6.54 in series [1], 6.74 in series [2] and 6.40 in series [3].
For `Cc1cccc(-c2nc(CCC(=O)O)oc2-c2ccccc2)c1`, the pEC50 in series [1] was 5.32.
On to `NC(=O)CCc1nc(-c2ccccc2)c(-c2ccccc2)o1`, for which the outcome in series [4], in series [5] and in series [6] was inactive.
For `Cc1ccc(-c2nc(CCC(=O)O)oc2-c2ccccc2)cc1`, the pEC50 in series [1] was 4.84; in series [3], below 4.00.
Take `N#Cc1ccc(-n2nc(CCC(=O)O)cc2-c2cc(Cl)cc(Cl)c2)cc1`: the pEC50 is 5.70 in series [1], 5.11 in series [2] and 5.22 in series [3].
Turning to `O=C(O)CCc1cc(-c2cc(Cl)cc(Cl)c2)n(-c2ccc(F)cc2)n1`, the values for the pEC50 in series [1], in series [2] and in series [3] were 6.33, 6.37 and 5.79, respectively.
The corresponding values for `Cc1cccc(-c2oc(CCC(=O)O)nc2-c2ccccc2)c1` are 6.05, 6.30 and 5.46.
Compound `O=C(O)CCc1nc(-c2ccccc2)c(-c2cccc(Cl)c2)o1` showed a pEC50 in series [1] of 6.22.
Take `O=C(O)CCc1cc(-c2cc(Cl)cc(Cl)c2)n(-c2cccc(Cl)c2)n1`: the pEC50 in series [1] is 5.70; in series [2], 5.51; in series [3], 5.46.
On the same counts, the results for `O=C(O)CCCc1cc(-c2cc(Cl)cc(Cl)c2)n(-c2ccc(Cl)cc2)n1` are 5.96, 5.89 and 5.52.
